These results are taken from ChEMBL document CHEMBL3124932, “Design, synthesis and evaluation of genistein-O-alkylbenzylamines as potential multifunctional agents for the treatment of Alzheimer's disease” (Eur J Med Chem, 2014).

Assay [1] concerns Mus musculus. Briefly: Cognition enhancing effect against scopolamine-induced memory deficit in Kunming mouse assessed as increase in latency time at 5 mg/kg, po administered 1 hr before training followed by scopolamine challenge for 7 days measured after 24 hrs by step-down passive avoidance test. It counts as functional, organism-based. Set-up: dose 5 mg/kg. In outline:
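Kunming mice (18–22 g, six weeks old, either sex), 10 per group. Drug in vegetable oil given orally 1 h before training, with scopolamine (3 mg/kg i.p., in 0.9% saline) 30 min later. Behavioural testing one day after 7 days of treatment. Training: 0.5 mA, 2 s foot shock on stepping down from a block. Step-down latency measured 24 h later, 300 s cut-off. Mean ± SEM.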

In assay [2] the target is T1, Acetylcholinesterase (Rattus norvegicus, UniProt P37136).
T1 sequence (P37136 whole entry): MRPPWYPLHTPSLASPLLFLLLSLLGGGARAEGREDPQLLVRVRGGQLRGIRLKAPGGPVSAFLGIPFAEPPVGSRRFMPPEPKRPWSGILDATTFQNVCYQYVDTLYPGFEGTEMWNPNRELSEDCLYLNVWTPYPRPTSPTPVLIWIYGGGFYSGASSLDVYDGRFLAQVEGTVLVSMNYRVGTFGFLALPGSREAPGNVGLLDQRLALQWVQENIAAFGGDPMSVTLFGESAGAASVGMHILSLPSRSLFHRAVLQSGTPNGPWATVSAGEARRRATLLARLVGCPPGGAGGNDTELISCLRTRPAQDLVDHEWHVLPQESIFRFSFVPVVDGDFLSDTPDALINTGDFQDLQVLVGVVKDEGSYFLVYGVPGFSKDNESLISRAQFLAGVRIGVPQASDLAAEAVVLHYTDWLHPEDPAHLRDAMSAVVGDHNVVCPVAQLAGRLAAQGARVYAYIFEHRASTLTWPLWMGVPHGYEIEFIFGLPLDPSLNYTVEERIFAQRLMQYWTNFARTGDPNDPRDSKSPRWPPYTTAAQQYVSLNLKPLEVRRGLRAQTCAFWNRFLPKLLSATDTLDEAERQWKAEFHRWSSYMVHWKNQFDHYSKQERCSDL
Briefly: Inhibition of rat cortex homogenate AchE using acetylthiocholine iodide as substrate after 15 mins by Ellman's method.

In assay [3] the target is Acetylcholinesterase (Electrophorus electricus, UniProt O42275). Briefly: Inhibition of electric eel AchE using acetylthiocholine iodide as substrate after 15 mins by Ellman's method. On the technique in general: Ellman's reagent forms a yellow product with free thiols.
Assay [4] deals with Butyrylcholinesterase (Rattus norvegicus) (UniProt Q9JKC1). Briefly: Inhibition of rat serum BuChE using butyrylthiocholine iodide as substrate at 50 uM after 15 mins by Ellman's method. In outline: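 Modified Ellman assay in phosphate buffer pH 7.4. Enzyme sources: AChE from 5% rat cortex homogenate, preincubated 5 min with iso-OMPA to block BuChE; BuChE from 25% rat serum. Substrates were acetylthiocholine or butyrylthiocholine iodide. Compounds incubated 15 min at 37 °C, then DTNB added; A405 read. IC50 derived; triplicate, 3 independent experiments; "no active" means under 5% inhibition at 50 µM.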

Assay [5] in a line: Antioxidant activity assessed as trolox equivalent of APPH-induced radical scavenging activity at 1 to 10 uM preincubated for 15 mins followed by AAPH challenge measured every minute for 90 minutes by ORAC fluorescence assay. It counts as functional. An outline of the steps:
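ORAC-FL in phosphate buffer pH 7.4. Samples (1–10 µM) preincubated with fluorescein (150 nM final) 15 min at 37 °C, then AAPH (12 mM final) added. Fluorescence (ex 485/em 535 nm) read each minute for 90 min. Net AUC over blank converted to Trolox equivalents using a 1–8 µM Trolox curve. Duplicates, at least 3 independent assays.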

For assay [6], the target named is Amyloid-beta precursor protein (Homo sapiens) (UniProt P05067). Briefly: Induction of amyloid beta (1 to 42) (unknown origin) disaggregation assessed as reduction of Cu2+-induced amyloid beta fibril formation at 25 uM after 24 hrs by thioflavin T fluorescence method. More on the design: scale not given: the % may be the effect or the level left. An outline of the steps:
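Aβ1-42 (25 µM final, HFIP-pretreated) and Cu2+ (25 µM) in HEPES pH 6.6 with 150 mM NaCl, incubated 24 h at 37 °C. Test compound (25 µM final) then added for a further 24 h at 37 °C, wells sealed. Read by ThT in glycine-NaOH pH 8.5 (ex 446/em 490 nm). DMSO 12.5% final; triplicate.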

Assay [7] has as its system Mus musculus. Kind of assay: Cognition enhancing effect against scopolamine-induced memory deficit in po dosed Kunming mouse assessed as increase in latency time administered 1 hr before training followed by scopolamine challenge for 7 days measured after 24 hrs by step-down passive avoidance test. It counts as functional, organism-based. An outline of the steps: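 Kunming mice, six weeks old, 18–22 g, either sex, n=10 per group. Oral dosing at 2, 6, 18 or 3, 9, 27 mg/kg in vegetable oil, 1 h before training; vehicle as negative control. Scopolamine (3 mg/kg i.p., in saline) given 30 min later. Behavioural testing after 7 days of treatment. Step-down training used a 0.5 mA, 2 s foot shock. Latency measured 24 h later, cut-off 300 s; mean ± SEM.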

Assay [8] deals with Acetylcholinesterase (Homo sapiens, UniProt P22303). Kind of assay: Inhibition of human erythrocytes AchE using acetylthiocholine iodide as substrate after 15 mins by Ellman's method.
In assay [9] the target is Amyloid-beta precursor protein (Homo sapiens) (UniProt P05067). Kind of assay: Inhibition of Cu2+-induced amyloid beta (1 to 42) (unknown origin) aggregation at 25 uM after 24 hrs by thioflavin T fluorescence method. An outline of the steps: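 Aβ1-42 (25 µM final, HFIP-pretreated) with an equimolar amount of Cu2+ (25 µM) in HEPES pH 6.6 with 150 mM NaCl. Incubated with or without compound (10–35 µM final) 24 h at 37 °C. ThT in glycine-NaOH pH 8.5 added, fluorescence ex 446/em 490 nm. DMSO 12.5% final. Percent inhibition relative to no-inhibitor wells; triplicate, mean of 3 independent experiments.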

Assay [10] shares this target. Kind of assay: Inhibition of self-induced amyloid beta (1 to 42) (unknown origin) aggregation at 25 uM after 24 hrs by thioflavin T fluorescence method. In outline: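 HFIP-pretreated Aβ1-42 (25 µM final) incubated with compound (10–50 µM) in 50 mM phosphate pH 7.4 for 24 h at 37 °C, wells sealed. ThT in glycine-NaOH pH 8.5 added; fluorescence ex 446/em 490 nm. DMSO 12.5% final. Percent inhibition relative to peptide without inhibitor; triplicate, mean of 3 independent experiments.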

The structures appear in SMILES notation. Activity calls are given as the source filed them.

Sequence of Amyloid-beta precursor protein (Homo sapiens) (P05067 whole entry): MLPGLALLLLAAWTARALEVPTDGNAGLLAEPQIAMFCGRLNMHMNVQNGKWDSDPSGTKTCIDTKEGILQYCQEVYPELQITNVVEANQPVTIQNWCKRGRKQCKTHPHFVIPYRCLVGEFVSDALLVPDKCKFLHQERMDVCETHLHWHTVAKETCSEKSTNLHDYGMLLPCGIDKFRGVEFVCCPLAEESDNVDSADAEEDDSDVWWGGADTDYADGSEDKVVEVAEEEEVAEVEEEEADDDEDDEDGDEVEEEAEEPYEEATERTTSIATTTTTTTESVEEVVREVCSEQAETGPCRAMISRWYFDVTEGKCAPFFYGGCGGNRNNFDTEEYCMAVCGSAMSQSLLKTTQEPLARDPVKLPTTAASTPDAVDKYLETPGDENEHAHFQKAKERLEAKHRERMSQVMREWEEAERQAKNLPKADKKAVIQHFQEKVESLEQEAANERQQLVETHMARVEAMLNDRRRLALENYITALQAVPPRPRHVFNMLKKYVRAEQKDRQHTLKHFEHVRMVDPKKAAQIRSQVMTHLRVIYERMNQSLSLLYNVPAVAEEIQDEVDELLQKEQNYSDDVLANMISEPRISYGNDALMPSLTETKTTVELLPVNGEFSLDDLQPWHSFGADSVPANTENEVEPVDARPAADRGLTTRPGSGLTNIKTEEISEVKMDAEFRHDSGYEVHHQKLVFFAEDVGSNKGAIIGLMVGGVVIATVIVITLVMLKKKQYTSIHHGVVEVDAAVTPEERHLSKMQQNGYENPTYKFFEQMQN
Sequence of Acetylcholinesterase (Electrophorus electricus, UniProt O42275) (O42275 whole entry): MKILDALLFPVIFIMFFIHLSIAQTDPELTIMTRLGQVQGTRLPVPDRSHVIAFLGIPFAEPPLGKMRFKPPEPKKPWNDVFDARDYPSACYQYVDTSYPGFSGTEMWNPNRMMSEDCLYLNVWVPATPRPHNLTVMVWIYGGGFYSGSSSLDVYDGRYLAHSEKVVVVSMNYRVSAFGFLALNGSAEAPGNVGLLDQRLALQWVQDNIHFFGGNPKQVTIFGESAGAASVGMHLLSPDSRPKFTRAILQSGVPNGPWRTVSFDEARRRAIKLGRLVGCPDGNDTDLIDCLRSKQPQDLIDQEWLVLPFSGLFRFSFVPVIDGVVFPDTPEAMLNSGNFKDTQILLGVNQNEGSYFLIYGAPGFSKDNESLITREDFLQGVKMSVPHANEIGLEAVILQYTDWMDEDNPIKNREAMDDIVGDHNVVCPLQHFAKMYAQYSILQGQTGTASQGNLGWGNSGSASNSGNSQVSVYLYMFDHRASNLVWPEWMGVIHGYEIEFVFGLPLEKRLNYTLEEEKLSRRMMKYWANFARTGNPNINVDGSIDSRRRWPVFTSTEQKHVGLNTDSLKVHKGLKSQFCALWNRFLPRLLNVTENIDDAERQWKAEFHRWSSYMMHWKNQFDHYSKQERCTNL
Sequence of Butyrylcholinesterase (Rattus norvegicus) (Q9JKC1 as listed by the source): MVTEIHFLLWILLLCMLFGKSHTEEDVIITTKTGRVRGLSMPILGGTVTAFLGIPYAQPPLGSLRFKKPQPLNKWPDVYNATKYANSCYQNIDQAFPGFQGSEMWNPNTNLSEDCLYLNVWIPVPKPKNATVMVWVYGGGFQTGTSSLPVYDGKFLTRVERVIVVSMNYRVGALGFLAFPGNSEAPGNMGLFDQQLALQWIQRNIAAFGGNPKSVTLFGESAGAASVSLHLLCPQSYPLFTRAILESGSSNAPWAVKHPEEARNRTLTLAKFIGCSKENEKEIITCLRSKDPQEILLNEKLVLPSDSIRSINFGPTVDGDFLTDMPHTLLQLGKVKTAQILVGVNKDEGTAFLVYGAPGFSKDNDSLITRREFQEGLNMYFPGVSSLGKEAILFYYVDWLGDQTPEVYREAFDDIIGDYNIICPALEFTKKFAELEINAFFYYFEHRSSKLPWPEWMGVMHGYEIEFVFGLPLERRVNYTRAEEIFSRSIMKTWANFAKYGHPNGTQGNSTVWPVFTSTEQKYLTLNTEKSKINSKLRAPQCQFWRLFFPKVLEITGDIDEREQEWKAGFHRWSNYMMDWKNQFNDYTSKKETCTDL
Sequence of Acetylcholinesterase (Homo sapiens, UniProt P22303) (P22303 whole entry): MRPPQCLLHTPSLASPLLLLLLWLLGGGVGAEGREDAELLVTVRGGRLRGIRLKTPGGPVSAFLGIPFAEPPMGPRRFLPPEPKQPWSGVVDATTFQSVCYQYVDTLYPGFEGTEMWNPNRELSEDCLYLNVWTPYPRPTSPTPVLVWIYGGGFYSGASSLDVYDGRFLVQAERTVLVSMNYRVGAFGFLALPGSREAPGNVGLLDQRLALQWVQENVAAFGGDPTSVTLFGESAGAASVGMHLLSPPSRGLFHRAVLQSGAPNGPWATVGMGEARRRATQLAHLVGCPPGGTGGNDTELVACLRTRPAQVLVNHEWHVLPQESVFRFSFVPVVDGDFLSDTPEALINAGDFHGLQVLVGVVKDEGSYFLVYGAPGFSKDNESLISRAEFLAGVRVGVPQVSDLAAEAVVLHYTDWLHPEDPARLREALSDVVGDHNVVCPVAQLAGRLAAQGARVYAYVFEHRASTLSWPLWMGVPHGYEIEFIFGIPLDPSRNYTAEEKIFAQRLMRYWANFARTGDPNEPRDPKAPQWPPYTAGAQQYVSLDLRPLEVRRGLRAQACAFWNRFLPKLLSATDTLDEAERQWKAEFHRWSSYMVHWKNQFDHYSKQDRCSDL

Turning to `COc1cc2c(cc1OC)C(=O)C(CC1CCN(Cc3ccccc3)CC1)C2` (configuration not stated), in the assay on Mus musculus [1], the result was Active.
As usually defined, the IC50 is the concentration at which inhibition is half-maximal. In general, inhibition refers to the drop in the measured response relative to a control, in per cent. `CCN(CCCCCCOc1ccc(-c2coc3cc(OCCCCCCN(CC)Cc4ccccc4OC)cc(O)c3c2=O)cc1)Cc1ccccc1OC`: the half-maximal inhibitory concentration (IC50) is 0.51 µM at Acetylcholinesterase [2] and 3.79 µM on Acetylcholinesterase [3]. This compound also yielded an inhibition in [4] of 11.6%. The Activity in [5] amounted to 0.13.
At Acetylcholinesterase [2], `CN(CCCCCCOc1cc(O)c2c(=O)c(-c3ccc(O)cc3)coc2c1)Cc1ccccc1` yielded a half-maximal inhibitory concentration (IC50) of 4.24 µM. This compound also came in with an inhibition in assay [4] of under 5%. In addition, the Activity in [5] was 0.65.
Taken in the same sequence, the figures for `CN(CCCCOc1cc(O)c2c(=O)c(-c3ccc(O)cc3)coc2c1)Cc1ccccc1` were 54.5 µM, 8.9% and 1.
In the same order, the values of `COc1ccccc1CN(C)CCCOc1cc(O)c2c(=O)c(-c3ccc(O)cc3)coc2c1` are 13.5 µM, under 5% and 1.05.
Taken in the same sequence, the figures for `CCN(CCCCOc1ccc(-c2coc3cc(OCCCCN(CC)Cc4ccccc4)cc(O)c3c2=O)cc1)Cc1ccccc1` were 0.9 µM, 10.3% and 0.26.
In turn, `CCN(CCCOc1ccc(-c2coc3cc(O)cc(O)c3c2=O)cc1)Cc1ccccc1` returned a half-maximal inhibitory concentration (IC50) at Acetylcholinesterase [2] of 42.8 µM. In assay [4], this compound yielded an inhibition of 11.6%. In addition, the Activity in assay [5] came out at 0.58.
In the same order, the values of `COc1ccccc1CN(C)CCCCCCOc1ccc(-c2coc3cc(O)cc(O)c3c2=O)cc1` are 5.62 µM, under 5% and 0.4.
In the same order, the values of `CCN(CCCCCCOc1cc(O)c2c(=O)c(-c3ccc(O)cc3)coc2c1)Cc1ccccc1OC` are 0.53 µM, under 5% and 0.56.
On Acetylcholinesterase [2], `CCN(CCCCOc1cc(O)c2c(=O)c(-c3ccc(O)cc3)coc2c1)Cc1ccccc1` came in with an IC50 of 2.42 µM. This compound also returned an inhibition in [4] of 10.4%. The Activity in assay [5] was determined as 2.4.
Take `CCN(CCCCOc1ccc(-c2coc3cc(O)cc(O)c3c2=O)cc1)Cc1ccccc1OC`: the Activity in [6] is 39.2%; in the assay on Mus musculus [7] it was “Dose-dependent effect”; in assay [5] it was 1.1. The IC50 on Acetylcholinesterase [8] came out at 3.88 µM; on Acetylcholinesterase [2], 1.45 µM; against Acetylcholinesterase [3], 15.9 µM. In addition, the inhibition worked out at 71.9% in assay [9], 24.6% in [10] and 6.7% in [4].
For the compound `CCN(CCCCOc1ccc(-c2coc3cc(O)cc(O)c3c2=O)cc1)Cc1ccccc1`, the IC50 against Acetylcholinesterase [2] came to 12.8 µM. Moreover, the inhibition in [4] was under 5%. Moreover, in assay [5], the Activity was 0.6.
Consider `CCN(CCCCCCOc1cc(O)c2c(=O)c(-c3ccc(O)cc3)coc2c1)Cc1ccccc1`, for which the Activity was 36.1% in [6], “Dose-dependent effect” in the assay on Mus musculus [7] and 1.2 in assay [5]. For the same compound, the figures for the IC50 at Acetylcholinesterase [8], on Acetylcholinesterase [2] and against Acetylcholinesterase [3] were 5.8 µM, 0.35 µM and 4.98 µM, respectively. The inhibition in [9] is 72.1%; in [10], 34.3%; in assay [4], under 5%.
`COc1ccccc1CN(C)CCCCCCOc1cc(O)c2c(=O)c(-c3ccc(O)cc3)coc2c1` registered a half-maximal inhibitory concentration (IC50) against Acetylcholinesterase [2] of 3.19 µM. In [4], this compound gave an inhibition of under 5%. In [5], the Activity came to 2.7.
In the same order, the values of `CN(CCCCCCOc1ccc(-c2coc3cc(O)cc(O)c3c2=O)cc1)Cc1ccccc1` are 3.54 µM, 7.7% and 0.3.
Taken in the same sequence, the figures for `CCN(CCCOc1cc(O)c2c(=O)c(-c3ccc(O)cc3)coc2c1)Cc1ccccc1OC` were 0.47 µM, under 5% and 1.02.
Taken in the same sequence, the figures for `COc1ccccc1CN(C)CCCOc1ccc(-c2coc3cc(O)cc(O)c3c2=O)cc1` were 37.4 µM, under 5% and 0.62.
For `CCN(CCCCCCOc1ccc(-c2coc3cc(O)cc(O)c3c2=O)cc1)Cc1ccccc1`, the midpoint of inhibition against Acetylcholinesterase [2], the IC50, lay at 38.4 µM. Moreover, the inhibition in [4] was under 5%. Besides, the Activity in [5] is 0.29.
With `COc1cc(/C=C/C(=O)CC(=O)/C=C/c2ccc(O)c(OC)c2)ccc1O`, the inhibition in assay [9] turned out to be 64%.
`CCN(CCCCCCOc1ccc(-c2coc3cc(O)cc(O)c3c2=O)cc1)Cc1ccccc1OC` displayed an IC50 against Acetylcholinesterase [2] of 1.69 µM. Also, in assay [4], the inhibition is under 5%. Also, the Activity in assay [5] stood at 0.38.
For `CN(CCCOc1ccc(-c2coc3cc(O)cc(O)c3c2=O)cc1)Cc1ccccc1`, inhibition against Acetylcholinesterase [2] was half-maximal at 49.3 µM (IC50). The compound also returned an inhibition in [4] of under 5%. For the same compound, the Activity in assay [5] turned out to be 0.46.
Taken in the same sequence, the figures for `CCN(CCCOc1cc(O)c2c(=O)c(-c3ccc(O)cc3)coc2c1)Cc1ccccc1` were 1.42 µM, 9.9% and 1.12.
For `CCN(CCCOc1ccc(-c2coc3cc(O)cc(O)c3c2=O)cc1)Cc1ccccc1OC`, inhibition on Acetylcholinesterase [2] was half-maximal at 16 µM (IC50). For the same compound, the inhibition in [4] came out at 17.6%. The Activity in assay [5] was 0.64.
Take `CCN(CCCCOc1cc(O)c2c(=O)c(-c3ccc(O)cc3)coc2c1)Cc1ccccc1OC`: the half-maximal inhibitory concentration (IC50) against Acetylcholinesterase [2] amounted to 0.83 µM. Further, the inhibition in [4] came out at 7.7%. In assay [5], the Activity was 1.06.
Take `CCN(CCCOc1ccc(-c2coc3cc(OCCCN(CC)Cc4ccccc4OC)cc(O)c3c2=O)cc1)Cc1ccccc1OC`: the concentration for half-maximal inhibition (IC50) came to 0.21 µM against Acetylcholinesterase [2] and 0.16 µM against Acetylcholinesterase [3]. Besides, the inhibition in assay [4] is 12.5%. The Activity in assay [5] came out at 0.49.
Turning to `CN(CCCOc1cc(O)c2c(=O)c(-c3ccc(O)cc3)coc2c1)Cc1ccccc1`, it took 36.3 µM to reach half-maximal inhibition against Acetylcholinesterase [2] (IC50). The inhibition in [4] came out at 7.4%. The Activity in assay [5] was 0.89.
In the same order, the values of `COc1ccccc1CN(C)CCCCOc1cc(O)c2c(=O)c(-c3ccc(O)cc3)coc2c1` are 5.55 µM, under 5% and 1.56.
Taken in the same sequence, the figures for `CN(CCCCOc1ccc(-c2coc3cc(O)cc(O)c3c2=O)cc1)Cc1ccccc1` were 3.79 µM, 10.8% and 0.32.
Compound `COc1ccccc1CN(C)CCCCOc1ccc(-c2coc3cc(O)cc(O)c3c2=O)cc1` displayed an IC50 at Acetylcholinesterase [2] of 5.31 µM. For the same compound, the inhibition in [4] came out at 9.7%. Also, the Activity in [5] amounted to 1.1.
